In publication PMC5955456 (Virulence, 2018):
No end group written: not given here.

How the values were obtained:
E. coli = assay: Viable count analysis; assay type: cell-based, Escherichia coli; details: GGL27 1 µM, 1 hour at 37°C, normal human citrated plasma; Fig. 3h
How it was run: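 Mid-exponential E. coli grown in Todd-Hewitt broth and washed. 2 x 10^8 cfu/ml incubated 60 min at 37°C with test peptide in 100% human citrated plasma, or in plasma pretreated 3 h with IdeS (0.2 µg/µl) to remove IgG. Serial dilutions plated on TH agar overnight at 37°C; cfu counted and expressed as % survival, mean ± SD.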

bacteria = details: buffer with physiological salt content or plasma; ref [7]; cited from earlier work
[1] = system: intrinsic pathway of coagulation; assay: aPTT clotting assay in crocodile plasma; assay type: biochemical, crocodile (Crocodylus siamensis); details: peptide 50 µM in citrated crocodile plasma; n=3; Fig. 4b; words
[2] = system: intrinsic pathway of coagulation; assay: aPTT clotting assay in turkey plasma; assay type: biochemical; details: peptide 50 µM in citrated turkey plasma; n=3; Fig. 4c; words

GGLIKTKRKRKKQRVKIAYEEIFVKNM [GGL27]
killing of E. coli (E. coli): ~100%

LL-37: antibacterial peptide (LLGDFFRKSKEKIGKEFKRIVQRIKDFLRNLVPRTES; Antibacterial peptide LL-37; UniProt P49913 134-170, looked up)
killing activity in physiological salt or plasma (bacteria): lose their killing activity

RGIIKIKRKRKKQPEKMVRDEIIIERI [American alligator]
aPTT clotting time [1]: clotting times were prolonged

RRLIRIKKKKKQSLKTVGEEIIRGRIQ [Common turkey]
aPTT clotting time [2]: shortened clotting time
